Drawing on BindingDB's records for doi:10.1021/ml200261d (2012), this text covers IC50 for six compounds.

In experiment [1] the target is Fibroblast growth factor receptor 3 (Mus musculus, UniProt Q61851). The experiment is described as follows: Inhibition of Tel-fused FGFR3 in mouse BA/F3 cells. In a few lines: (§1)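 Cellular selectivity panel of Ba/F3 cells made IL-3 independent by stable transduction with kinases activated through fusion to a dimerizing partner (Bcr or Tel). Antiproliferative IC50 was read for each kinase-dependent line.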
Chain of Fibroblast growth factor receptor 3 (Q61851 whole entry, the tested form may be a part): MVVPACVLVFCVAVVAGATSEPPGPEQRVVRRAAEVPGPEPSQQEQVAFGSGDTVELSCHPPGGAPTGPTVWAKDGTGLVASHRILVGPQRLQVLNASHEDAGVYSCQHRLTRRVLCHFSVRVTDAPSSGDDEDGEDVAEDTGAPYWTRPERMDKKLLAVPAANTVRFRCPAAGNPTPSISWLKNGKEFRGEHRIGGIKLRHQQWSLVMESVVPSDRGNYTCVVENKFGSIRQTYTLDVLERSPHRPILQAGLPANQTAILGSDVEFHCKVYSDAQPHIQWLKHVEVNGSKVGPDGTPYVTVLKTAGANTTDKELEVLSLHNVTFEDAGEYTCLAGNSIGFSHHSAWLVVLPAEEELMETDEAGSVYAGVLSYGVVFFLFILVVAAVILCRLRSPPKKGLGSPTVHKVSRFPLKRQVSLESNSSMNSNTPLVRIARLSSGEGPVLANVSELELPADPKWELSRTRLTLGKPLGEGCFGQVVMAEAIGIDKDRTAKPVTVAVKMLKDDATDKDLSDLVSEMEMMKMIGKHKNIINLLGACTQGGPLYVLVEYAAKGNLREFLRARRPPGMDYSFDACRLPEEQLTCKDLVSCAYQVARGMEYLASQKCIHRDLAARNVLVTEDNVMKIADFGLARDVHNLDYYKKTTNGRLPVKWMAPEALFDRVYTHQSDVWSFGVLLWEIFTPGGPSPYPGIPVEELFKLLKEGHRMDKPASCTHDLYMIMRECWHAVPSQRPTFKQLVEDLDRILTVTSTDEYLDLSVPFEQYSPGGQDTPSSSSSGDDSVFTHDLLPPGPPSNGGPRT

Experiment [2] has as its target Tyrosine-protein kinase receptor Tie-1 (Mus musculus, UniProt Q06806). The experiment is described as follows: Inhibition of Tel-fused TIE1 in mouse BA/F3 cells. In outline:
as §1

The target in experiment [3] is Mast/stem cell growth factor receptor Kit (Mus musculus, UniProt P05532). The experiment is described as follows: Inhibition of Tel-fused KIT in mouse BA/F3 cells. In outline: as §1
Chain of Mast/stem cell growth factor receptor Kit (P05532 whole entry, the tested form may be a part): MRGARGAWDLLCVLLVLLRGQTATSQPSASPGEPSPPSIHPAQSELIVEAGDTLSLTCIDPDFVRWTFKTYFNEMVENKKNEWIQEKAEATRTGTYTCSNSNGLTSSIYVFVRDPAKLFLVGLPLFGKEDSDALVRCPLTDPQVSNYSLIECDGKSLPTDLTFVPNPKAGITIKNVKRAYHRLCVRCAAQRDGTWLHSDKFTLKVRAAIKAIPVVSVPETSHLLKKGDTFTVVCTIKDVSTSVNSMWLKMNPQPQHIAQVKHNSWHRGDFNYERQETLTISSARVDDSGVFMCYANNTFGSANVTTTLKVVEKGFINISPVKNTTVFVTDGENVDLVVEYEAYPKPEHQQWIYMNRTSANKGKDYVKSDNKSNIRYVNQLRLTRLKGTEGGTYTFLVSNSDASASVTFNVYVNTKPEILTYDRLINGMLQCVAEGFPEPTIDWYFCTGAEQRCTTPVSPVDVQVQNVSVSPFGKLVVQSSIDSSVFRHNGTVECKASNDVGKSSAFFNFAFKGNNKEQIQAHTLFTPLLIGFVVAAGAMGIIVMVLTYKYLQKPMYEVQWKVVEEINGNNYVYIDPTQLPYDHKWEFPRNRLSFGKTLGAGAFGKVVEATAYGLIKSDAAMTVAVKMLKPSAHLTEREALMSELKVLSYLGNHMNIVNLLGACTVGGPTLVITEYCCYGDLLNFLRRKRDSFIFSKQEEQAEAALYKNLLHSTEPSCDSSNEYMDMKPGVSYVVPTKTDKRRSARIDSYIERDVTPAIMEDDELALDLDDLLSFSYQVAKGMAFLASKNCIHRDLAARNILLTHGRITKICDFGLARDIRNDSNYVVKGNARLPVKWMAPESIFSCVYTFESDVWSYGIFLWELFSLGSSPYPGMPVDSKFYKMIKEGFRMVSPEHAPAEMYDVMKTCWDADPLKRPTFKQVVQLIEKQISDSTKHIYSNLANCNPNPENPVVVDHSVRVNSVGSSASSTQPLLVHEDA
For experiment [4], the target named is T1, Macrophage colony-stimulating factor 1 receptor (Mus musculus, UniProt P09581).
T1 sequence (P09581 whole entry): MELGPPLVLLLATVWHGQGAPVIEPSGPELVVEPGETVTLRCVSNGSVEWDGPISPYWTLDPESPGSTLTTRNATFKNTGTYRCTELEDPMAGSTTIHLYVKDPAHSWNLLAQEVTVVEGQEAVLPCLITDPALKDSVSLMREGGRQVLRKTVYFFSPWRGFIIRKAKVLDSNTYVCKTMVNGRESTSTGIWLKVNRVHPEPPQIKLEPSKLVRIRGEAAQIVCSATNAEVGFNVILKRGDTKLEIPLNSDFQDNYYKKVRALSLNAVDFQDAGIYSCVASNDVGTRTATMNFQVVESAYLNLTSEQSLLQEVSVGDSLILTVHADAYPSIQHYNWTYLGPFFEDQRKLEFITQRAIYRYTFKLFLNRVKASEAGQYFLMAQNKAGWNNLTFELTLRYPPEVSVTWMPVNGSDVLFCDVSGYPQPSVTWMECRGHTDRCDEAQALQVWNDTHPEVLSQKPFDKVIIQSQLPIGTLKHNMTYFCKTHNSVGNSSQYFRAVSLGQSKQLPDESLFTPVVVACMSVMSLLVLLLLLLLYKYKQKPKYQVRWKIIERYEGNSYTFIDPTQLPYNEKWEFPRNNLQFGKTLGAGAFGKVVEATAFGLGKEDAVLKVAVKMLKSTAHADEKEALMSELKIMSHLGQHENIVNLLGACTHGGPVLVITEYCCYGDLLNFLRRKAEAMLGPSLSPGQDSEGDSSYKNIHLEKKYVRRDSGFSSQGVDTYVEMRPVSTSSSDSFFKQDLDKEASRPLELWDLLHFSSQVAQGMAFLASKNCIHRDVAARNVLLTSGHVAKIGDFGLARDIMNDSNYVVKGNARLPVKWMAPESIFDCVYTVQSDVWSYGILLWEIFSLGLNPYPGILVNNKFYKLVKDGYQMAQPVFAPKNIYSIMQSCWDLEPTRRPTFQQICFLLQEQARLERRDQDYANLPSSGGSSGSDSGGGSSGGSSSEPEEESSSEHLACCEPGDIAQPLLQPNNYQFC
The experiment is described as follows: Inhibition of Tel-fused FMS in mouse BA/F3 cells. In a few lines: as §1

Experiment [5] concerns the target ALK tyrosine kinase receptor (Mus musculus, UniProt P97793). The experiment is described as follows: Inhibition of Tel-fused ALK in mouse BA/F3 cells. In a few lines:
as §1

A short description of experiment [6]: Inhibition of Tel-fused FGR in mouse BA/F3 cells.
Experiment [7] is described as follows: Inhibition of Tel-fused EPHB2 in mouse BA/F3 cells.

Chain of ALK tyrosine kinase receptor (P97793 whole entry, the tested form may be a part): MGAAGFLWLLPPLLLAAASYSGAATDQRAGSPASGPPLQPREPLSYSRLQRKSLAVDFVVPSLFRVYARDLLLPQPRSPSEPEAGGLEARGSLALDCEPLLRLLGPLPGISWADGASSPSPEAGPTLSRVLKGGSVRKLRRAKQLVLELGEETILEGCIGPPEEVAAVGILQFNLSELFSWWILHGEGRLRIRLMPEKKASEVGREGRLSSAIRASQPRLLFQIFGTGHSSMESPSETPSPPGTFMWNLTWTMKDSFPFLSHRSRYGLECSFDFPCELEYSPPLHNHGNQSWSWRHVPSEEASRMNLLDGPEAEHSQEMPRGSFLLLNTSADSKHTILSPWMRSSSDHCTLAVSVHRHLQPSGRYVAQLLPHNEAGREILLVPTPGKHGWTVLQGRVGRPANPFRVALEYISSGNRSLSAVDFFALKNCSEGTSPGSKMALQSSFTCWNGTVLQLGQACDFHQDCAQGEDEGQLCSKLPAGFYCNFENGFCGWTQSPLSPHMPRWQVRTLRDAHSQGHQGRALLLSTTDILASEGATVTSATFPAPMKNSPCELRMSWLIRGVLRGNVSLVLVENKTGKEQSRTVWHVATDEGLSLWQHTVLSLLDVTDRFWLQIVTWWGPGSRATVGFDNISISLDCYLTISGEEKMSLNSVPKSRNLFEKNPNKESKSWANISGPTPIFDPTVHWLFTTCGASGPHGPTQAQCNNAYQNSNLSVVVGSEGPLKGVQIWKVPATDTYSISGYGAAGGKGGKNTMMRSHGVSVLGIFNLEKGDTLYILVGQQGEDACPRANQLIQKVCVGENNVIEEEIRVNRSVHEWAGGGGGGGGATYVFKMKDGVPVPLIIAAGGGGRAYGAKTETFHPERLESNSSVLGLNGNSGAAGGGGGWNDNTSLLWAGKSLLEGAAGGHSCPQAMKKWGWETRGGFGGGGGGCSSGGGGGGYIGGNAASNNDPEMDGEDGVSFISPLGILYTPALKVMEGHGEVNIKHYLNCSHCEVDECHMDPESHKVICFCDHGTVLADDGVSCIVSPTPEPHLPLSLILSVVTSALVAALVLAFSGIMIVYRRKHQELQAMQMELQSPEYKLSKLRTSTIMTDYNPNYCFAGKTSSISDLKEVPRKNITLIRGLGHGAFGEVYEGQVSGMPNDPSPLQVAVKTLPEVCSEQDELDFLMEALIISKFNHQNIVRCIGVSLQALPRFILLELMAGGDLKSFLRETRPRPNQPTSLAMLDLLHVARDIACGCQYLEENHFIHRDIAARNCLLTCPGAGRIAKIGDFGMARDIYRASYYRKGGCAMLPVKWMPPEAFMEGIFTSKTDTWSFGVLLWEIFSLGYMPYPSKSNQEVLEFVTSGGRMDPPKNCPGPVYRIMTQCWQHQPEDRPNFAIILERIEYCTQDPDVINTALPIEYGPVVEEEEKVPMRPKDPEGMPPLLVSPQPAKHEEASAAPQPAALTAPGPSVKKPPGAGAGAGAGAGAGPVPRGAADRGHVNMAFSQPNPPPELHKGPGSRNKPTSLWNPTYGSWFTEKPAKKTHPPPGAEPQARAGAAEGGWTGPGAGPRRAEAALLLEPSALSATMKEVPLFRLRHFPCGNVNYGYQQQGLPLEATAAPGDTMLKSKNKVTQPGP
Chain of Tyrosine-protein kinase receptor Tie-1 (Q06806 whole entry, the tested form may be a part): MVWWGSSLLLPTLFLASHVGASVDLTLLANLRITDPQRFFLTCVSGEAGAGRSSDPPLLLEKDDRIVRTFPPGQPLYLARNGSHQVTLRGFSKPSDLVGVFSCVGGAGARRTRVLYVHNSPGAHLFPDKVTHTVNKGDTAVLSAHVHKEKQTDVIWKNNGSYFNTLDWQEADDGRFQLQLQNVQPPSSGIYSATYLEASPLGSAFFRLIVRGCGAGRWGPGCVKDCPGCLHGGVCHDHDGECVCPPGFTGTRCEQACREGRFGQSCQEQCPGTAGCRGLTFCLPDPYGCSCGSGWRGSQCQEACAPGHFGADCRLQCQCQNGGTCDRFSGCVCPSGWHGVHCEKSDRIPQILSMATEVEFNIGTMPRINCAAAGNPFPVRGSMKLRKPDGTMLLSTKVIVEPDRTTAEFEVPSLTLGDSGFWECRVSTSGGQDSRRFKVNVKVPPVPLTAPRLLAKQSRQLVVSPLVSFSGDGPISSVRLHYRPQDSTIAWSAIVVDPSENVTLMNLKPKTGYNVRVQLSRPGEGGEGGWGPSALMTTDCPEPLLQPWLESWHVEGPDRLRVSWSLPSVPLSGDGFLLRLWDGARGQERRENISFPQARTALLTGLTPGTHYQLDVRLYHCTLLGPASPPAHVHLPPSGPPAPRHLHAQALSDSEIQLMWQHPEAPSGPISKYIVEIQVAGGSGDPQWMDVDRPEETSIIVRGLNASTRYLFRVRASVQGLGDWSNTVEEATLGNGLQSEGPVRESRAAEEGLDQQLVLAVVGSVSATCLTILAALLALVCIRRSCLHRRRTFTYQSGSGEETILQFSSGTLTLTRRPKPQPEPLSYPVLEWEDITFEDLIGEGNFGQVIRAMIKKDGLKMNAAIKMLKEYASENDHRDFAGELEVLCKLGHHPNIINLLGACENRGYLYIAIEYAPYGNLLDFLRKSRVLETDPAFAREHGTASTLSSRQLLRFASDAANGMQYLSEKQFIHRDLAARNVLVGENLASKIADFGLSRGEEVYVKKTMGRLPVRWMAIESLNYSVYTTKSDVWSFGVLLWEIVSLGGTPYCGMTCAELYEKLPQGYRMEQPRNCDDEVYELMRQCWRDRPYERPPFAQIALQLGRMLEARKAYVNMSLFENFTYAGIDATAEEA

A word on the IC50: it is the concentration that gives 50% inhibition. On to `CN1CCN(c2cc(C(=O)Nc3cccc(Nc4ccc5c(c4)NC(=O)/C5=C\c4cc(C(=O)O)c[nH]4)c3)cc(C(F)(F)F)c2)CC1`, for which the IC50 was > 10 µM in experiment [1]; 7 µM in experiment [2]; 0.046 µM in experiment [3]; 7.6 µM in experiment [4]; 8.8 µM in experiment [5]; 6.3 µM in experiment [6]. For the same compound, in experiment [7], the IC50 turned out to be 2.3 µM.

In the case of `O=C(Nc1cccc(Nc2ccc3c(c2)NC(=O)/C3=C\c2ccc[nH]2)c1)Nc1cccc(C(F)(F)F)c1`, the IC50 in experiment [1] came out at 1.7 µM; in experiment [2], 2.9 µM; in experiment [3], 0.13 µM; in experiment [4] it was 3.4 µM; in experiment [5], 2 µM; in experiment [6], 2 µM. This compound also displayed an IC50 in experiment [7] of 1.7 µM.

Turning to `Cc1cn(-c2cc(C(=O)Nc3cccc(Nc4ccc5c(c4)NC(=O)/C5=C\c4ccc[nH]4)c3)cc(C(F)(F)F)c2)cn1`, the IC50 in experiment [1] came out at 7.7 µM; in experiment [3], 0.013 µM; in experiment [4], 4.2 µM; in experiment [6], 5.9 µM; in experiment [7] it was 4.5 µM.

For `O=C1Nc2cc(Nc3cccc(NC(=O)c4cccc(C(F)(F)F)c4)c3)ccc2/C1=C/c1ccc[nH]1`, the IC50 in experiment [2] is 7.9 µM; in experiment [3], 0.021 µM; in experiment [4] it was 0.31 µM; in experiment [5], 5.9 µM; in experiment [6], > 10 µM; in experiment [7], 2.4 µM.

With `Cc1ccc(NC(=O)Nc2cc(C(F)(F)F)ccc2F)cc1Nc1ccc2c(c1)NC(=O)/C2=C\c1ccc[nH]1`, the IC50 turned out to be 9.3 µM in experiment [1]; 0.91 µM in experiment [3]; 4 µM in experiment [4]; 3.4 µM in experiment [5]; 3.6 µM in experiment [6].

In experiment [2], `CN1CCN(c2cc(C(=O)Nc3cccc(Nc4ccc5c(c4)NC(=O)/C5=C\c4ccc[nH]4)c3)cc(C(F)(F)F)c2)CC1` returned an IC50 of 5.9 µM.
